In ChEMBL document CHEMBL1156750 (Bioorg Med Chem Lett, 2009):
Active and inactive are the calls of the source. The calls are words filed in the database; no cut-off is given here.

Tests used:
[1] = biological target: Beta-2 adrenergic receptor (Homo sapiens) (UniProt P07550); experiment: Inhibition of human beta-2 adrenergic receptor at 10 uM
[2] = species on record: Homo sapiens; experiment: Inhibition of human sst receptor at 10 uM
[3] = test system: Plasma; experiment: Anticoagulant activity in human plasma assessed as concentration required to double the prothrombin based clotting time after 30 seconds; assay type: functional
Procedure, shortened: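 Human plasma prothrombin-based clotting time; value is the inhibitor concentration that doubles the clotting time, averaged from two independent determinations.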

[4] = Inhibition of human Tryptase
[5] = test system: Rattus norvegicus; experiment: Anticoagulant activity against […] Sprague-Dawley rat carotid artery thrombosis assessed as decreasing thrombosis weight at 10 mg/kg, po; assay type: functional; set-up: scale not given: the % may be the effect or the level left
Procedure, shortened: (§1)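 Rat carotid artery thrombosis: vehicle (PEG-400) or compound given by 1 mL/kg gavage at 0 min (5, 10, 15, 30 mg/kg; n = 5, 6, 6, 4; vehicle n = 8), with aspirin 10 mg/kg iv 15 min before FeCl2. Rats anesthetized at 30 min. 50% FeCl2 applied topically at 60 min for 10 min. Thrombus weight taken 1 h later. ANOVA with Dunnett's test.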

[6] = biological target: Adenosine receptor A1 (Homo sapiens) (UniProt P30542); experiment: Inhibition of human A1 receptor at 10 uM
Chain of Adenosine receptor A1 (Homo sapiens) (P30542 whole entry): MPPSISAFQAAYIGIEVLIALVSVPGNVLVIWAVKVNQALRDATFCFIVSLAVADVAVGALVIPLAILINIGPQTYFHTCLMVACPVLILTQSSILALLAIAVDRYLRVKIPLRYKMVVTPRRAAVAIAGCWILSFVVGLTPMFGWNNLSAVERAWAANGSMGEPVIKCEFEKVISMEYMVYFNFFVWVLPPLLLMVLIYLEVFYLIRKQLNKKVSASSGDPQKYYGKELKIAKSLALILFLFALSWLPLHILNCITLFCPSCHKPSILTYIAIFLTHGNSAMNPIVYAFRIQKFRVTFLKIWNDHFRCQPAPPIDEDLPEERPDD

[7] = biological target: Beta-1 adrenergic receptor (Homo sapiens) (UniProt P08588); experiment: Inhibition of human beta-1 adrenergic receptor at 10 uM
Chain of Beta-1 adrenergic receptor (Homo sapiens) (P08588 whole entry, looked up): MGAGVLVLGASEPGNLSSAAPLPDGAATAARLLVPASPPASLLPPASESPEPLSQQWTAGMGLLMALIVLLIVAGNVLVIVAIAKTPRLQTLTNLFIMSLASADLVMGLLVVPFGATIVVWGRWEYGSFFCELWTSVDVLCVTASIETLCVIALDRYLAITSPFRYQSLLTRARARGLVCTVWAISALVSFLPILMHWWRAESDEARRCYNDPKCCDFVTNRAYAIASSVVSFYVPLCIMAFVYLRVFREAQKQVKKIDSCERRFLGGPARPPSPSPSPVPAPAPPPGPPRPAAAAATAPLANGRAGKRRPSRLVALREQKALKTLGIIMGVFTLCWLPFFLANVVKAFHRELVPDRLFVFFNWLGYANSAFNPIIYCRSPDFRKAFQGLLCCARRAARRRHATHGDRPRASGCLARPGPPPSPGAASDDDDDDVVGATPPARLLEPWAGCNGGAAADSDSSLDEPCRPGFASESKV

[8] = biological target: Histamine H1 receptor (Cavia porcellus) (UniProt P31389); experiment: Inhibition of guinea pig H1 receptor
Chain of Histamine H1 receptor (Cavia porcellus) (P31389 whole entry): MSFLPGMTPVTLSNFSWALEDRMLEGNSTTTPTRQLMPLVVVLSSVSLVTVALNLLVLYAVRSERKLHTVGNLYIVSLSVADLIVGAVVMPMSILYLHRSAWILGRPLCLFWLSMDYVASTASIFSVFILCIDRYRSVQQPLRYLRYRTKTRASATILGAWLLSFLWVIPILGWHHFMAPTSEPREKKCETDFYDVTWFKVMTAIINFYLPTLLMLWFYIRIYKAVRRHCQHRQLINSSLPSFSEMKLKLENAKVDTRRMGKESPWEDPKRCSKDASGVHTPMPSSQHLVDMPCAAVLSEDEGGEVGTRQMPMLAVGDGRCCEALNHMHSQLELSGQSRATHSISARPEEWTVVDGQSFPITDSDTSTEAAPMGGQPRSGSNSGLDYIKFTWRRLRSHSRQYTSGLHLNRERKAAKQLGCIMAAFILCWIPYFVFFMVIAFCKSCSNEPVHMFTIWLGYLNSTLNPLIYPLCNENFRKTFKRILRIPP

[9] = species on record: Rattus norvegicus; experiment: Inhibition of rat AMPA receptor at 10 uM
[10] = test system: Rattus norvegicus; experiment: Anticoagulant activity against Sprague-Dawley rat carotid artery thrombosis induced by FeCl2 in aspirin-treated rats assessed as decreasing thrombosis weight at 30 mg/kg, po; set-up: scale not given: the % may be the effect or the level left
[11] = biological target: Histamine H2 receptor (Cavia porcellus) (UniProt P47747); experiment: Inhibition of guinea pig H2 receptor at 10 uM
Chain of Histamine H2 receptor (Cavia porcellus) (P47747 whole entry): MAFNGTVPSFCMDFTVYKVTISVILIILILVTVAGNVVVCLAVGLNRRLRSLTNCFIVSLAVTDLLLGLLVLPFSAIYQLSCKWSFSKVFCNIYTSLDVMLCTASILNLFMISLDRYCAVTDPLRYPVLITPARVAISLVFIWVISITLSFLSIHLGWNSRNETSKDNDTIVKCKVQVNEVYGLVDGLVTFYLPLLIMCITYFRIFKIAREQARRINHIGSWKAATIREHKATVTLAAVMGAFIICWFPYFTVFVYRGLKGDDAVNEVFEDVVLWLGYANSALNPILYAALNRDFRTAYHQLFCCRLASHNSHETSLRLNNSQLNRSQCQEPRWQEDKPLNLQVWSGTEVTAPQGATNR

[12] = biological target: 5-hydroxytryptamine receptor 1A (Homo sapiens) (UniProt P08908); experiment: Inhibition of human 5-HT1A receptor at 10 uM
Chain of 5-hydroxytryptamine receptor 1A (Homo sapiens) (P08908 whole entry): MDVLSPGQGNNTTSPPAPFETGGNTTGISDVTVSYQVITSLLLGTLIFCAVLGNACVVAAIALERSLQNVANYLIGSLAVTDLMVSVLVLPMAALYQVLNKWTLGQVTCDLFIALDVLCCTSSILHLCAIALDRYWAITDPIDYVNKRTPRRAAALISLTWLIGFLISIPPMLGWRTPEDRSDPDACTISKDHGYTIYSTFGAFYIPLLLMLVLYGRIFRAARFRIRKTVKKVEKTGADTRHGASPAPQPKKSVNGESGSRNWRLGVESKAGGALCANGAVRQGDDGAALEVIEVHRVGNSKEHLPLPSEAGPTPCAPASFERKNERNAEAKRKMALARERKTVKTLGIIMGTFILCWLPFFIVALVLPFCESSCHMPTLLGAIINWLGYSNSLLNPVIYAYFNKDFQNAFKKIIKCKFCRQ

[13] = biological target: Muscarinic acetylcholine receptor (Rattus norvegicus) (UniProt P08482+P08483+P08485+P08911+P10980); experiment: Inhibition of rat muscarinic receptor at 10 uM
[14] = biological target: Adrenergic receptor alpha-2 (Rattus norvegicus) (UniProt P22086+P19328+P22909); experiment: Inhibition of rat alpha-2 adrenergic receptor at 10 uM
[15] = species on record: Rattus norvegicus; experiment: Inhibition of rat 5-HT receptor at 10 uM
[16] = biological target: Progesterone receptor (Homo sapiens) (UniProt P06401); experiment: Inhibition of human PR at 10 uM
[17] = species on record: Rattus norvegicus; experiment: Inhibition of rat choline transporter at 10 uM
[18] = biological target: D(2) dopamine receptor (Homo sapiens) (UniProt P14416); experiment: Inhibition of human dopamine D2S receptor at 10 uM
Chain of D(2) dopamine receptor (Homo sapiens) (P14416 whole entry): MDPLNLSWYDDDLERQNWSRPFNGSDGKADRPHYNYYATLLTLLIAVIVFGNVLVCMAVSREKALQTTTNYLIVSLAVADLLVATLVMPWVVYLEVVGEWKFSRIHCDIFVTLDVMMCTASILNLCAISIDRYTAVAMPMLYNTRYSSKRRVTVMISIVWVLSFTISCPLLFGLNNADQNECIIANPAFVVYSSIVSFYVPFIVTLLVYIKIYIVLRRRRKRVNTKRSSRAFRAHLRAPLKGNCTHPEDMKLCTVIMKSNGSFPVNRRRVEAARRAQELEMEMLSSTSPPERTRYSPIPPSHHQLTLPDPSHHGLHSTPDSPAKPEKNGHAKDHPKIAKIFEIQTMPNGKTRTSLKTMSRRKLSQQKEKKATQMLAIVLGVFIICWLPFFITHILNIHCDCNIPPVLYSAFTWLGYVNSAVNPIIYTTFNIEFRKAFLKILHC

[19] = species on record: Rattus norvegicus; experiment: Inhibition of rat chloride channel at 10 uM
[20] = biological target: D(1A) dopamine receptor (Homo sapiens) (UniProt P21728); experiment: Inhibition of human dopamine D1 receptor at 10 uM
Chain of D(1A) dopamine receptor (Homo sapiens) (P21728 whole entry): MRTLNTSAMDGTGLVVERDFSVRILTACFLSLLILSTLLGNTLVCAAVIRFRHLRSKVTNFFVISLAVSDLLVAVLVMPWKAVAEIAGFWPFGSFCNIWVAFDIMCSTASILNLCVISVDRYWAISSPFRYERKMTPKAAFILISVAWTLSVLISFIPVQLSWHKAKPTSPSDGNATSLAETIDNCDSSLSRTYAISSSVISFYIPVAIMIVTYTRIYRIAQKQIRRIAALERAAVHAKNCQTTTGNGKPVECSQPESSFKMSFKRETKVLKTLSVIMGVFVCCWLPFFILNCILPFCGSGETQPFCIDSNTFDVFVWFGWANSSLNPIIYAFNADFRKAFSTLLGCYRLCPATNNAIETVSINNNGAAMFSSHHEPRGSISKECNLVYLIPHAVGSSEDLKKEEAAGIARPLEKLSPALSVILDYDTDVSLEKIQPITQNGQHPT

[21] = biological target: 5-hydroxytryptamine receptor 2B (Homo sapiens) (UniProt P41595); experiment: Inhibition of human 5-HT2B receptor at 10 uM
[22] = test system: Rattus norvegicus; experiment: Anticoagulant activity in Fecl2-induced po dosed Sprague-Dawley rat vena cava thrombosis model assessed as inhibition of thrombus weight; assay type: functional
Procedure, shortened: (§2)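 Rat vena cava thrombosis: vehicle (PEG-400) or compound at 5, 10, 15, 30 mg/kg (n = 5 per group) given by 1 mL/kg gavage at 0 min. Rats anesthetized at 30 min. 15% FeCl2 applied topically to the vena cava at 60 min for 2 min. Thrombus weight determined 1 h after FeCl2.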

[23] = biological target: Sodium-dependent dopamine transporter (Rattus norvegicus) (UniProt P23977); experiment: Inhibition of rat DA transporter at 10 uM
Chain of Sodium-dependent dopamine transporter (Rattus norvegicus) (P23977 whole entry): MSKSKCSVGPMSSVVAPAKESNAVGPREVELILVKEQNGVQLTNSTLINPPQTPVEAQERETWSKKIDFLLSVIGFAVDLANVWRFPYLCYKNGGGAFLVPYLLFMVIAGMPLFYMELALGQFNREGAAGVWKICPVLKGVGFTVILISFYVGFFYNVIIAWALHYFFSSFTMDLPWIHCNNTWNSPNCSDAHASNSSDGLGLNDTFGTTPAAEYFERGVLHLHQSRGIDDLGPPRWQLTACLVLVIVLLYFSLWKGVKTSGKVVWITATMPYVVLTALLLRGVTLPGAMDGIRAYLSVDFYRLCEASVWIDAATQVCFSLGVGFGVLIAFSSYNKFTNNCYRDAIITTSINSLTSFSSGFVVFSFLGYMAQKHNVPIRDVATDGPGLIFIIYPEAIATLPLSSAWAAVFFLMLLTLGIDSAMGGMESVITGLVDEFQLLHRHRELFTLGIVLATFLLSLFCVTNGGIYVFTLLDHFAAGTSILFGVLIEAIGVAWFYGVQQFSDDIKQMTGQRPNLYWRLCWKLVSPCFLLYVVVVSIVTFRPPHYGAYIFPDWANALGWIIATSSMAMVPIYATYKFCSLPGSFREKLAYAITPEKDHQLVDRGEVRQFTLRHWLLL

[24] = test system: Rattus norvegicus; experiment: Anticoagulant activity in Fecl2-induced Sprague-Dawley rat vena cava thrombosis model assessed as inhibition of thrombus weight at 15 mg/kg, po; assay type: functional; procedure, shortened: as §2
[25] = species on record: Rattus norvegicus; experiment: Inhibition of rat Opiate receptor at 10 uM
[26] = biological target: Cholecystokinin receptor type A (Homo sapiens) (UniProt P32238); experiment: Inhibition of human CCKA receptor at 10 uM
[27] = biological target: Glucocorticoid receptor (Homo sapiens) (UniProt P04150); experiment: Inhibition of human GR at 10 uM
Chain of Glucocorticoid receptor (Homo sapiens) (P04150 whole entry): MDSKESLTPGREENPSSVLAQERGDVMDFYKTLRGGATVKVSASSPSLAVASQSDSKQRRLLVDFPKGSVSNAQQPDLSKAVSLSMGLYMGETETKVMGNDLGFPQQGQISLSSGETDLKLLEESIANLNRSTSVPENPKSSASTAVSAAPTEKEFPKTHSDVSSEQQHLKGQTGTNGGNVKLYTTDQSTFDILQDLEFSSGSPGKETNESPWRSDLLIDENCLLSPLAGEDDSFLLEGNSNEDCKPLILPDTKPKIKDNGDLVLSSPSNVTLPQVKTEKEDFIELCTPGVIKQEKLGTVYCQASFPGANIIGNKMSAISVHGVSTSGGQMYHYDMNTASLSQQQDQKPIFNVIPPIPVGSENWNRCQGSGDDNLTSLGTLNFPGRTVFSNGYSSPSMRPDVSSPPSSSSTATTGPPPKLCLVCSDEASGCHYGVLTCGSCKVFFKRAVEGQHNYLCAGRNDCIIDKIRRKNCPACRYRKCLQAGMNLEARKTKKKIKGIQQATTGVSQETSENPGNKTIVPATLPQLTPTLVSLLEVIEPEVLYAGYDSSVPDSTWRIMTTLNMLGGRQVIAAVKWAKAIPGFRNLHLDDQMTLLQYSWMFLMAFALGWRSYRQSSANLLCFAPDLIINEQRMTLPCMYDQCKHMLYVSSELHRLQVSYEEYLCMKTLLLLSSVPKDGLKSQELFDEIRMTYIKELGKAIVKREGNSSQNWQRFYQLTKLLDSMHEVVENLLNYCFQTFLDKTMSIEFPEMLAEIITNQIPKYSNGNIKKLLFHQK

[28] = biological target: Adrenergic receptor alpha-1 (Rattus norvegicus) (UniProt P15823+P23944+P43140); experiment: Inhibition of rat alpha-1 adrenergic receptor at 10 uM
[29] = biological target: Glutamate NMDA receptor (Rattus norvegicus) (UniProt P35439+Q00959+Q00960+Q00961+Q62645+Q8VHN2+Q9R1M7); experiment: Inhibition of rat NMDA receptor at 10 uM; assay type: protein-complex assay
[30] = biological target: Trypsin (Homo sapiens, UniProt P07477+P07478+P35030); experiment: Inhibition of human trypsin; assay type: protein assay
[31] = biological target: Sodium-dependent noradrenaline transporter (Homo sapiens) (UniProt P23975); experiment: Inhibition of human NE transporter at 10 uM
Chain of Sodium-dependent noradrenaline transporter (Homo sapiens) (P23975 whole entry): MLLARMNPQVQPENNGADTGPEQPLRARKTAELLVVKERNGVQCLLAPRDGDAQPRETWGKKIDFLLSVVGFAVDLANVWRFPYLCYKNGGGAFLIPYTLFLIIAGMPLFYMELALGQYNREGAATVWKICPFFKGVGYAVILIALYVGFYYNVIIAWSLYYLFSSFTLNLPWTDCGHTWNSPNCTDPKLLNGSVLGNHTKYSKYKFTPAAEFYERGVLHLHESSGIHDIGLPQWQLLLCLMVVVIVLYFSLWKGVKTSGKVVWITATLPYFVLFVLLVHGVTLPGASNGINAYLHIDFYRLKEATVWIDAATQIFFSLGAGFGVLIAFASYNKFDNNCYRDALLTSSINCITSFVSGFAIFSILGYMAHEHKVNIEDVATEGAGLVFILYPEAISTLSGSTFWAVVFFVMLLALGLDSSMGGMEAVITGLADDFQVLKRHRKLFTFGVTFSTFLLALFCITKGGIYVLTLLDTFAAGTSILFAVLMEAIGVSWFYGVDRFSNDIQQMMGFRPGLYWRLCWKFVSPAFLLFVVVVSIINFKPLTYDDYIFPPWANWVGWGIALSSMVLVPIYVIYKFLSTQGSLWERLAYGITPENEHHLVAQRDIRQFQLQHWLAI

[32] = test system: Rattus norvegicus; experiment: Anticoagulant activity against Sprague-Dawley rat carotid artery thrombosis induced by FeCl2 in aspirin-treated rats assessed as decreasing thrombosis weight at 15 mg/kg, po; set-up: scale not given: the % may be the effect or the level left
[33] = species on record: Rattus norvegicus; experiment: Inhibition of rat GABA transporter at 10 uM
[34] = species on record: Rattus norvegicus; experiment: Inhibition of rat sodium channel site2 at 10 uM
[35] = Inhibition of sodium channel
[36] = test system: Rattus norvegicus; experiment: Anticoagulant activity against Sprague-Dawley rat arterial thrombosis model induced by topical application of Fecl2; assay type: functional; settings: Rattus norvegicus, Sprague-Dawley, oral; procedure, shortened: as §1
[37] = species on record: Rattus norvegicus; experiment: Inhibition of rat Kainate receptor at 10 uM
[38] = test system: Plasma; experiment: Anticoagulant activity in Sprague-Dawley rat plasma assessed as concentration required to double the prothrombin based clotting at 30 mg/kg, id; assay type: functional; settings: route intraduodenal
[39] = biological target: Estrogen receptor (Homo sapiens) (UniProt P03372); experiment: Inhibition of human ERalpha at 10 uM

Cc1cc2cc(N/C(=N\C(=O)c3ccc(C(=O)N(C)C)nc3)N[C@H]3CCCCN(CC(=O)N4CCCC4)C3=O)ccc2o1
Activity [1]: inactive
Activity [2]: inactive
Activity [3]: 2.5 µM
Ki [4]: > 30 µM
Activity [5]: 36%
Activity [6]: inactive
Activity [7]: inactive
Activity [8]: inactive
Activity [9]: inactive
Activity [10]: 54%
Activity [11]: inactive
Activity [12]: inactive
Activity [13]: inactive
Activity [14]: inactive
Activity [15]: inactive
Activity [16]: inactive
Activity [17]: inactive
Activity [18]: inactive
Activity [19]: inactive
Activity [20]: inactive
Activity [21]: inactive
ED50 [22]: 2 mg/kg
Activity [23]: inactive
inhibition in vivo at 15 mg/kg [24]: 90%
Activity [25]: inactive
Activity [26]: inactive
Activity [27]: inactive
Activity [28]: inactive
Activity [29]: inactive
Ki [30]: > 10 µM
Activity [31]: inactive
Activity [32]: 31%
Activity [33]: inactive
Activity [34]: inactive
Activity [35]: inactive
ED50 [36]: 10 mg/kg
Activity [37]: inactive
Activity [38]: 3.6 µM
Activity [39]: inactive
